# Legend:
# [1] = tested on: NCI-H460; assay: Cytotoxicity against human H460 cells assessed as growth inhibition measured after 72 hrs by SRB assay; format: functional
# Outline: (§1)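 Cancer lines were kept in DMEM with 10% FBS and glutamine at 37 °C, 5% CO2, and seeded at 2500–4000 cells per well in duplicate. Compound (from 40 mM DMSO stocks) was added 24 h after plating and left for 72 h. Cells were TCA-fixed, stained with SRB and read at 540 nm. GI50 came from an eight-point dose-response, using the change from day-0 optical density, with three to four independent replicates.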
# [2] = Cytotoxicity against human SJG2 cells assessed as growth inhibition measured after 72 hrs by SRB assay; format: functional; settings: SJ-G2; outline: as §1
# [3] = tested on: BE(2)-C; assay: Cytotoxicity against human BE2C cells assessed as growth inhibition measured after 72 hrs by SRB assay; format: functional; outline: as §1
# [4] = tested on: MCF7; assay: Cytotoxicity against human MCF-7 cells assessed as growth inhibition measured after 72 hrs by SRB assay; format: functional; outline: as §1
# [5] = tested on: MIA PaCa-2; assay: Cytotoxicity against human MIA cells assessed as growth inhibition measured after 72 hrs by SRB assay; format: functional; outline: as §1
# [6] = tested on: DU-145; assay: Cytotoxicity against human DU-145 cells assessed as growth inhibition measured after 72 hrs by SRB assay; format: functional; outline: as §1
# [7] = tested on: A2780; assay: Cytotoxicity against human A2780 cells assessed as growth inhibition measured after 72 hrs by SRB assay; format: functional; outline: as §1
# [8] = tested on: HT-29; assay: Cytotoxicity against human HT29 cells assessed as growth inhibition measured after 72 hrs by SRB assay; format: functional; outline: as §1
# [9] = tested on: U-87 MG; assay: Cytotoxicity against human U87 cells assessed as growth inhibition measured after 72 hrs by SRB assay; format: functional, U-87MG ATCC; outline: as §1
# [10] = tested on: A-431; assay: Cytotoxicity against human A431 cells assessed as growth inhibition measured after 72 hrs by SRB assay; format: functional; outline: as §1
# [11] = Cytotoxicity against human MCF10A cells assessed as growth inhibition measured after 72 hrs by SRB assay; format: cell-based, MCF-10A
# [12] = Selectivity index, ratio of GI50 for human MCF10A cells to GI50 for human HT-29 cells by SRB assay; format: toxicity; settings: MCF10A cells versus HT-29 cells, read-out: RatioGI50
# Outline: (§2)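 Fold selectivity is the MCF10A GI50 divided by the cancer-line GI50. Each GI50 is from the 72 h SRB assay: eight-point dose-response, day-0 optical density baseline, three to four separate replicates.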
# [13] = Selectivity index, ratio of GI50 for human MCF10A cells to GI50 for human MCF-7 cells by SRB assay; format: toxicity; settings: MCF10A cells versus MCF-7 cells, read-out: RatioGI50; outline: as §2
SMILES,GI50 [1],GI50 [2],GI50 [3],GI50 [4],GI50 [5],GI50 [6],GI50 [7],GI50 [8],GI50 [9],GI50 [10],GI50 at 72 h [11],selectivity ratio [12],selectivity ratio [13]
N#C/C(=C\c1ccc(OCC(O)CN2CCN(c3ccc([N+](=O)[O-])cc3)CC2)cc1)c1ccc(Cl)c(Cl)c1 (racemic),> 50000 nM,> 50000 nM,> 50000 nM,> 50000 nM,> 50000 nM,> 50000 nM,> 50000 nM,> 50000 nM,> 50000 nM,> 50000 nM,> 50000 nM,,
CC(=O)c1ccc(N2CCN(CC(O)COc3ccc(/C=C(\C#N)c4ccc(Cl)c(Cl)c4)cc3)CC2)cc1 (racemic),> 50000 nM,> 50000 nM,> 50000 nM,11000 nM,> 50000 nM,12000 nM,40000 nM,7700 nM,> 50000 nM,30000 nM,7500 nM,,
N#C/C(=C\c1ccc(OCC(O)CNC2CCCCC2)cc1)c1ccc(Cl)c(Cl)c1 (racemic),2200 nM,2700 nM,2800 nM,2700 nM,2700 nM,2400 nM,2900 nM,2000 nM,2800 nM,2200 nM,2800 nM,,
CN1CCN(CC(O)COc2ccc(/C=C(\C#N)c3ccc(Cl)c(Cl)c3)cc2)CC1 (racemic),2600 nM,2200 nM,2400 nM,2300 nM,2600 nM,2400 nM,2500 nM,1200 nM,2700 nM,1800 nM,2400 nM,,
N#C/C(=C\c1ccc(OCC(O)CNc2ccc(Br)cc2)cc1)c1ccc(Cl)c(Cl)c1 (racemic),6800 nM,11000 nM,11000 nM,5300 nM,11000 nM,13000 nM,10000 nM,6000 nM,16000 nM,11000 nM,13000 nM,,
N#C/C(=C\c1ccc(OCC(O)CN2CCCC2)cc1)c1ccc(Cl)c(Cl)c1 (racemic),3000 nM,3700 nM,2800 nM,2800 nM,5600 nM,4200 nM,2700 nM,1500 nM,5600 nM,2600 nM,2900 nM,,
CN(C)CC(O)COc1ccc(/C=C(\C#N)c2ccc(Cl)c(Cl)c2)cc1 (racemic),2800 nM,2700 nM,2500 nM,1900 nM,2300 nM,2700 nM,2500 nM,750 nM,3200 nM,1600 nM,2800 nM,3.7,
N#C/C(=C\c1ccc(OCC(O)CN2CCC(c3ccccc3)CC2)cc1)c1ccc(Cl)c(Cl)c1 (racemic),2700 nM,2500 nM,2600 nM,2500 nM,2400 nM,2700 nM,2700 nM,1900 nM,2900 nM,2600 nM,2500 nM,,
Cc1ccc(CN2CCN(CC(O)COc3ccc(/C=C(\C#N)c4ccc(Cl)c(Cl)c4)cc3)CC2)cc1 (racemic),2700 nM,2400 nM,2000 nM,1700 nM,2600 nM,4500 nM,1500 nM,1400 nM,3600 nM,2400 nM,2400 nM,,
Cc1ccc(N2CCN(CC(O)COc3ccc(/C=C(\C#N)c4ccc(Cl)c(Cl)c4)cc3)CC2)cc1 (racemic),2500 nM,2900 nM,2700 nM,2300 nM,3000 nM,2700 nM,3000 nM,2600 nM,6000 nM,3100 nM,3500 nM,,
N#C/C(=C\c1ccc(OCC(O)CN2CCCCCC2)cc1)c1ccc(Cl)c(Cl)c1 (racemic),3500 nM,5300 nM,2600 nM,2800 nM,5500 nM,4600 nM,3000 nM,1700 nM,3800 nM,2900 nM,3100 nM,,
CC1CCCN(CC(O)COc2ccc(/C=C(\C#N)c3ccc(Cl)c(Cl)c3)cc2)C1 (racemic),2900 nM,2800 nM,2600 nM,2300 nM,3300 nM,4000 nM,2800 nM,2400 nM,2800 nM,2500 nM,2500 nM,,
N#C/C(=C\c1ccc(OCC(O)CN2CCN(c3ccccc3)CC2)cc1)c1ccc(Cl)c(Cl)c1 (racemic),4000 nM,9000 nM,16000 nM,4100 nM,5700 nM,3500 nM,6300 nM,3300 nM,5400 nM,6300 nM,4800 nM,,
N#C/C(=C\c1ccc(OCC(O)CN2CCN(c3ccc(C(F)(F)F)cc3)CC2)cc1)c1ccc(Cl)c(Cl)c1 (racemic),> 50000 nM,> 50000 nM,> 50000 nM,> 50000 nM,> 50000 nM,> 50000 nM,> 50000 nM,,> 50000 nM,> 50000 nM,> 50000 nM,,
CC1CCCCN1CC(O)COc1ccc(/C=C(\C#N)c2ccc(Cl)c(Cl)c2)cc1 (racemic),2700 nM,2800 nM,2400 nM,2100 nM,2700 nM,3000 nM,2700 nM,360 nM,2900 nM,1600 nM,2500 nM,6.9,
N#C/C(=C\c1ccc(OCC(O)CNc2ccc(Cl)cc2)cc1)c1ccc(Cl)c(Cl)c1 (racemic),11000 nM,15000 nM,14000 nM,11000 nM,14000 nM,15000 nM,10000 nM,7000 nM,16000 nM,15000 nM,17000 nM,,
N#C/C(=C\c1ccc(OCC(O)CNC23CC4CC(CC(C4)C2)C3)cc1)c1ccc(Cl)c(Cl)c1 (racemic),1800 nM,2000 nM,2200 nM,2000 nM,1900 nM,2500 nM,1700 nM,890 nM,2500 nM,2100 nM,2500 nM,,
N#C/C(=C\c1ccc(OCC(O)CNC2C3CC4CC(C3)CC2C4)cc1)c1ccc(Cl)c(Cl)c1 (racemic),2700 nM,2600 nM,2600 nM,2100 nM,2400 nM,2600 nM,2500 nM,1400 nM,2700 nM,2800 nM,2700 nM,,
N#C/C(=C\c1ccc(OCC(O)CN2CCOCC2)cc1)c1ccc(Cl)c(Cl)c1 (racemic),8700 nM,9300 nM,3000 nM,5300 nM,13000 nM,13000 nM,8900 nM,3100 nM,17000 nM,3000 nM,5600 nM,,
COc1ccc(NCC(O)COc2ccc(/C=C(\C#N)c3ccc(Cl)c(Cl)c3)cc2)cc1 (racemic),16000 nM,32000 nM,41000 nM,5200 nM,27000 nM,28000 nM,17000 nM,3700 nM,29000 nM,62000 nM,19000 nM,5.1,3.6
CC1CCN(CC(O)COc2ccc(/C=C(\C#N)c3ccc(Cl)c(Cl)c3)cc2)CC1 (racemic),2900 nM,3000 nM,2600 nM,2300 nM,3400 nM,4600 nM,2700 nM,1700 nM,2900 nM,2600 nM,2700 nM,,
N#C/C(=C\c1ccc(OCC(O)CN2CCN(c3ccc(Cl)cc3)CC2)cc1)c1ccc(Cl)c(Cl)c1 (racemic),28000 nM,24000 nM,> 50000 nM,15000 nM,17000 nM,32000 nM,15000 nM,9000 nM,> 50000 nM,27000 nM,18000 nM,,
N#C/C(=C\c1ccc(OCC(O)CN2CCCCC2)cc1)c1ccc(Cl)c(Cl)c1 (racemic),3000 nM,2500 nM,2500 nM,2500 nM,2600 nM,2900 nM,2700 nM,660 nM,3000 nM,2100 nM,2500 nM,3.8,
